Assay results published in article PMC9414273 (Clinical Cancer Research, 2021).
Where two headings read alike, the source gives them in different places.

Legend:
[1] = tested on: patients with pancreatic cancer; conditions: patients with treatment-naïve advanced pancreatic cancer; cited from earlier work
[2] = tested on: patients with advanced cancer; assay: Safety and tolerability: treatment-emergent adverse events; format: in vivo, human
In short: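 Patients aged 18 or over with ECOG 0–1 got oral test compound twice daily, 2w/2w or 3w/1w per 28-day cycle, in a 3+3 escalation. Each dose level had at least 3 DLT-evaluable patients. AEs graded by CTCAE v4.03, and investigators judged relation to treatment. AE frequency and percentage given per arm for all patients dosed.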

[3] = tested on: patients with grade 4 glioma; assay: Antitumor activity; format: in vivo, human
In short: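 Patients with grade 4 glioma (IDH1/2-mutant or IDH wild-type) got oral test compound twice daily in 28-day cycles: dose escalation on 2w/2w or 3w/1w, expansion at 50 mg 2w/2w. RANO response by CT or MRI at baseline and days 22–28 of every other cycle until confirmed progression or withdrawal. CR/PR confirmed and reported as frequency. PFS and OS by Kaplan–Meier.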

[4] = tested on: T-cell proliferation; conditions: preclinical; cited from earlier work
[5] = tested on: 4T1-luciferase–positive preclinical tumor models of triple-negative breast cancer; conditions: in vitro and in vivo; cited from earlier work
[6] = cited from earlier work; for NOAEL daily AUC threshold for cardiotoxicity: established preclinically in rats and dogs
[7] = tested on: patients with advanced or metastatic cancers; assay: Antitumor activity; format: in vivo, human; conditions: for median PFS: advanced cancers
[8] = Plasma pharmacokinetics of LY3200882; format: in vivo, human
In short: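 Oral test compound twice daily on 2w/2w or 3w/1w schedules, 5–50 mg. Plasma measured by validated LC-MS/MS. Cmax, tmax, AUC, CL/F and V/F estimated noncompartmentally. Dose proportionality tested by a power model on log-transformed Cmax and AUC with dose as fixed effect. Steady state and accumulation inferred from t1/2.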

[9] = Any grade, Japanese cohort (N = 9)
[10] = Any grade, grade 4 glioma expansion, RP2D 2w/2w (N = 40)
[11] = Any grade, schedule A 2w/2w escalation (N = 30)
[12] = Any grade, schedule B 3w/1w escalation (N = 32)
[13] = Grade ≥3, Japanese cohort (N = 9)
[14] = Grade ≥3, grade 4 glioma expansion, RP2D 2w/2w (N = 40)
[15] = Grade ≥3, schedule A 2w/2w escalation (N = 30)
[16] = Grade ≥3, schedule B 3w/1w escalation (N = 32)
[17] = grade 4 glioma expansion, RP2D 2w/2w (N = 40)
[18] = single patient, IDH WT grade 4 glioma, monotherapy 50 mg twice a day 2w/2w
[19] = of a total of 139 patients, LY3200882-based therapies
[20] = schedule A 2w/2w escalation (N = 30)
[21] = schedule B 3w/1w escalation (N = 32)

FOLFIRINOX
ORR [1]: 31.6%

CC(C)(O)c1cc(Nc2cc(Oc3cn(C4CC4)nc3C3CCOCC3)ccn2)ccn1 [LY3200882]
Dose-limiting toxicities ([2]; 2w/2w and 3w/1w schedules): not observed | Recommended phase II dose (RP2D) ([2]; 2w/2w schedule): 50 mg twice a day | Recommended phase II dose (RP2D) ([2]; 3w/1w schedule): 35 mg twice a day | ALT increased (study treatment-related AE) [2, 9]: 1 (11) n (%) | Anemia (study treatment-related AE) [2, 9]: 1 (11) n (%) | Fatigue (study treatment-related AE) [2, 9]: 0 (0) n (%) | Nausea (study treatment-related AE) [2, 9]: 1 (11) n (%) | Subjects with ≥1 TEAE related to study treatment [2, 9]: 3 (33) n (%) | ALT increased (study treatment-related AE) [2, 10]: 0 (0) n (%) | Anemia (study treatment-related AE) [2, 10]: 0 (0) n (%) | Fatigue (study treatment-related AE) [2, 10]: 4 (10) n (%) | Nausea (study treatment-related AE) [2, 10]: 0 (0) n (%) | Subjects with ≥1 TEAE related to study treatment [2, 10]: 10 (25) n (%) | ALT increased (study treatment-related AE) [2, 11]: 0 (0) n (%) | Anemia (study treatment-related AE) [2, 11]: 1 (3) n (%) | Fatigue (study treatment-related AE) [2, 11]: 0 (0) n (%) | Nausea (study treatment-related AE) [2, 11]: 1 (3) n (%) | Subjects with ≥1 TEAE related to study treatment [2, 11]: 10 (33) n (%) | ALT increased (study treatment-related AE) [2, 12]: 2 (6) n (%) | Anemia (study treatment-related AE) [2, 12]: 1 (3) n (%) | Fatigue (study treatment-related AE) [2, 12]: 1 (3) n (%) | Nausea (study treatment-related AE) [2, 12]: 1 (3) n (%) | Subjects with ≥1 TEAE related to study treatment [2, 12]: 10 (31) n (%) | ALT increased (study treatment-related AE) [2, 13]: 0 (0) n (%) | Anemia (study treatment-related AE) [2, 13]: 0 (0) n (%) | Fatigue (study treatment-related AE) [2, 13]: 0 (0) n (%) | Nausea (study treatment-related AE) [2, 13]: 0 (0) n (%) | Subjects with ≥1 TEAE related to study treatment [2, 13]: 0 (0) n (%) | ALT increased (study treatment-related AE) [2, 14]: 0 (0) n (%) | Anemia (study treatment-related AE) [2, 14]: 0 (0) n (%) | Fatigue (study treatment-related AE) [2, 14]: 0 (0) n (%) | Nausea (study treatment-related AE) [2, 14]: 0 (0) n (%) | Subjects with ≥1 TEAE related to study treatment [2, 14]: 0 (0) n (%) | ALT increased (study treatment-related AE) [2, 15]: 0 (0) n (%) | Anemia (study treatment-related AE) [2, 15]: 0 (0) n (%) | Fatigue (study treatment-related AE) [2, 15]: 0 (0) n (%) | Nausea (study treatment-related AE) [2, 15]: 0 (0) n (%) | Subjects with ≥1 TEAE related to study treatment [2, 15]: 0 (0) n (%) | ALT increased (study treatment-related AE) [2, 16]: 0 (0) n (%) | Anemia (study treatment-related AE) [2, 16]: 0 (0) n (%) | Fatigue (study treatment-related AE) [2, 16]: 0 (0) n (%) | Nausea (study treatment-related AE) [2, 16]: 0 (0) n (%) | Subjects with ≥1 TEAE related to study treatment [2, 16]: 0 (0) n (%) | Cardiovascular AEs ([2]; LY3200882 as monotherapy): no cardiovascular AEs were observed | Deaths related to study treatment ([2]; overall): none | Patients with SAEs related to study drug ([2]; overall, 3 patients, only in combination expansion arms): 2.2% | Patients with at least 1 serious AE (SAE) ([2]; overall, 24 patients): 17.3% | Deaths reported in the study ([2]; overall, 63 deaths): 45.3% | Patients with TEAEs that were study-treatment (LY3200882) related ([2]; overall, all arms, 55 patients): 39.6% | Patients who experienced ≥1 TEAE ([2]; overall, all arms, 130 of 139 treated patients): 93.5% | Duration of response (RANO PR) ([3]; dose escalation, 1 patient IDH 1–mutant grade 4 glioma, 3w/1w schedule): 3.9 months | Duration of response (RANO PR) ([3]; dose escalation, 1 patient IDH WT grade 4 glioma, 2w/2w schedule): 19 months | Duration of response (RANO PR) ([3]; dose-expansion arm, 1 patient IDH WT grade 4 glioma, 50 mg twice a day 2w/2w): 5.6 months | median OS ([3]; dose-expansion arm, 15 patients with recurrent IDH mutant grade 4 glioma, 95% CI 7.3–NE): 10.6 months | median OS ([3]; dose-expansion arm, 25 patients with IDH WT grade 4 glioma, 95% CI 4.6–9.7): 8.2 months | median PFS ([3]; dose-expansion arm, IDH mutant, 95% CI 1.3–1.8): 1.7 months | Best overall response: CR [3, 17]: 0 (0) n (%) | Best overall response: Nonevaluable [3, 17]: 7 (18) n (%) | Best overall response: PR [3, 17]: 1 (3) n (%) | Best overall response: Progressive disease [3, 17]: 26 (65) n (%) | Best overall response: SD [3, 17]: 6 (15) n (%) | DCR (CR/PR/SD) [3, 17]: 7 (18) n (%) | ORR (CR/PR) [3, 17]: 1 (3) n (%) | Time remained on trial [3, 18]: 30.4 months | Tumor reduction by RANO assessment [3, 18]: 94% | Immunomodulatory effects [4]: induction of T-cell proliferation | Effect on tumors in 4T1 models [5]: durable tumor regression | NOAEL daily AUC threshold for cardiotoxicity ([6]; 2w/2w schedule): 3.4 mg X h/L | NOAEL daily AUC threshold for cardiotoxicity ([6]; 3w/1w schedule): 1.56 mg X h/L | NOAEL for cardiotoxicity (AUC) ([6]; nonclinical toxicology studies): 3.4 mg X hours/L | median OS ([7]; 35 mg twice a day 3w/1w (8 patients), 95% CI 2.6–NE): 4.0 months | median OS ([7]; 50 mg twice a day 2w/2w (17 patients), 95% CI 1.2–11.4): 6.1 months | Best overall response: CR ([7]; Japanese cohort (N = 9)): 0 (0) n (%) | Best overall response: Nonevaluable ([7]; Japanese cohort (N = 9)): 1 (11) n (%) | Best overall response: PR ([7]; Japanese cohort (N = 9)): 0 (0) n (%) | Best overall response: Progressive disease ([7]; Japanese cohort (N = 9)): 8 (89) n (%) | Best overall response: SD ([7]; Japanese cohort (N = 9)): 0 (0) n (%) | DCR (CR/PR/SD) ([7]; Japanese cohort (N = 9)): 0 (0) n (%) | ORR (CR/PR) ([7]; Japanese cohort (N = 9)): 0 (0) n (%) | median PFS ([7]; 35 mg twice a day 3w/1w (n = 8), 95% CI 0.8–2.6): 1.7 months | median PFS ([7]; 50 mg twice a day 2w/2w (n = 17), 95% CI 0.9–2.0): 1.8 months | Patients who achieved radiologic CR/PR [7, 19]: 11 patients | Patients who had SD [7, 19]: 28 patients | DCR ([7]; overall study population): 28.1% | Best overall response: CR [7, 20]: 0 (0) n (%) | Best overall response: Nonevaluable [7, 20]: 8 (27) n (%) | Best overall response: PR [7, 20]: 1 (3) n (%) | Best overall response: Progressive disease [7, 20]: 15 (50) n (%) | Best overall response: SD [7, 20]: 6 (20) n (%) | DCR (CR/PR/SD) [7, 20]: 7 (23) n (%) | ORR (CR/PR) [7, 20]: 1 (3) n (%) | Best overall response: CR [7, 21]: 0 (0) n (%) | Best overall response: Nonevaluable [7, 21]: 4 (13) n (%) | Best overall response: PR [7, 21]: 1 (3) n (%) | Best overall response: Progressive disease [7, 21]: 20 (63) n (%) | Best overall response: SD [7, 21]: 7 (22) n (%) | DCR (CR/PR/SD) [7, 21]: 8 (25) n (%) | ORR (CR/PR) [7, 21]: 1 (3) n (%) | PK profile linearity ([8]; 5- to 50-mg dose range): linear with dose and time | Doses after which steady state would be achieved ([8]; based on the short t1/2): 2 doses | Time at which peak concentration was reached after administration ([8]; oral, patients): 2 h | mean CL/F ([8]; oral, patients): 57.3 L/h | mean V/F ([8]; oral, patients): 559 L | Accumulation ratio ([8]; steady state, twice a day, based on the short t1/2): 1.4 fold | Effect on its own metabolism ([8]; suggested by PK constant over time): neither an inhibitor nor an inducer of its own metabolism
